High-throughput results (PubChem BioAssay)
Compounds with a hit are over-represented: about 1.7% of the library has one in this group of screens.
DNMT1 inh = human DNMT1 methyltransferase inhibitors, primary screen, biochemical, molecular beacon, fluorescence, HinP1I cleavage, uHTS; DNA (cytosine-5)-methyltransferase 1 (Homo sapiens), P26358; inhibition (reported as % activation of signal), % at 10 µM; 360,000 tested, 0.83% active; AID 588458, 2011; in the data active means inhibition above about 50%
LMPTP block = LMPTP phosphatase inhibitors, primary screen, biochemical, fluorescence intensity, uHTS | inhibition, % at 20 µM | recombinant LMPTP-A, OMFP fluorogenic substrate | Low molecular weight phosphotyrosine protein phosphatase (Homo sapiens), P24666 | AID 651560, 2012 | 360,000 tested, 0.22% active;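 active means compounds that cut the enzyme signal by at least half of the control window in the single-dose screen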;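 further: plate controls were DMSO wells with enzyme plus substrate for no effect and substrate without enzyme for full effect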
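Test system: LMPTP-A phosphatase enzyme; input: 0.625 nM LMPTP-A final; reagent: OMFP substrate, 400 µM final; compound dosing: 20 µM single dose, 3% DMSO; incubation: 50 min dark incubation at room temperature; measured by: endpoint fluorescence intensity from OMFP dephosphorylation; measure: % inhibition relative to no-enzyme and uninhibited control wells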
STEP block = STEP phosphatase inhibitors, primary screen, biochemical, fluorescence intensity, uHTS | Tyrosine-protein phosphatase non-receptor type 5 (Homo sapiens), P54829 | recombinant STEP, OMFP fluorogenic substrate | inhibition, % at 20 µM | 360,000 tested, 0.25% active;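 active means inhibition at 20 µM, scaled per plate between control wells, above about 37%, limit read from the data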;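 further: 0% = DMSO with enzyme and substrate and 100% = substrate only without enzyme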
Target sequence (P54829 whole entry, looked up): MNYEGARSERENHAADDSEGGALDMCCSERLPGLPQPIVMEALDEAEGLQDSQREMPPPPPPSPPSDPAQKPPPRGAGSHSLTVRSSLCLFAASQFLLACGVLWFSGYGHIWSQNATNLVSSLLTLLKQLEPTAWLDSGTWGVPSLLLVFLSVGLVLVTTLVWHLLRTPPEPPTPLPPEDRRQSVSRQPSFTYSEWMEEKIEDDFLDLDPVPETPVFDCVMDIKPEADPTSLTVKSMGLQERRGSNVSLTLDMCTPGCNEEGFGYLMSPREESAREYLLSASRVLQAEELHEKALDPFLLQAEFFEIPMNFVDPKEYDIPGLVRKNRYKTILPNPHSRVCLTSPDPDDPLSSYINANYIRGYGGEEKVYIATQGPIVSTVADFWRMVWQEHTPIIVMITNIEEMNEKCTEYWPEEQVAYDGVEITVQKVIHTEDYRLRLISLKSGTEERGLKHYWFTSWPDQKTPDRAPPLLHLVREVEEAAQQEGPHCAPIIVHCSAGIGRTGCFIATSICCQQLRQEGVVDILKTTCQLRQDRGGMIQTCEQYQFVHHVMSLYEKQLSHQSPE
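Test system: STEP tyrosine phosphatase / Reagent: OMFP at 25 µM / Doses: 20 µM, 1% DMSO / Read-out: percent inhibition scaled to no-enzyme and uninhibited-enzyme controls, plate-pattern corrected / Detection: FITC-channel fluorescence of OMFP product / Medium: Bis-Tris buffer pH 6.0, 2.5 mM DTT, 0.005% Tween 20 / Schedule: 20 min at room temperature, dark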
SUMO1 PPI mod = modulators of SUMO1 protein-protein interactions, primary screen, biochemical, uHTS. Small ubiquitin-related modifier 1 (Homo sapiens), P63165. 360,000 tested, 0.33% active. AID 602429, 2012. inhibition, % at 20 µM. SUMO1 binding to a labelled peptide, TR-FRET, 1 h; in the data active means inhibition above about 37%
Target sequence (P63165 whole entry, looked up): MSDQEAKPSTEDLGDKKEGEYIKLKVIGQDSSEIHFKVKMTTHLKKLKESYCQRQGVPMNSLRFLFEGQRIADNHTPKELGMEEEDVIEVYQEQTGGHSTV
Scp-1 inhibitor = Scp-1 phosphatase inhibitors, primary screen, biochemical, colorimetric, uHTS | inhibition, % at 20 µM | 340,000 tested, 0.88% active | Carboxy-terminal domain RNA polymerase II polypeptide A small phosphatase 1 (Homo … | Recombinant Scp1, phosphopeptide, malachite green phosphate absorbance | AID 493091, 2011;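 active means inhibition above about 50% at 20 µM, limit read from the data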;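 further: plate controls were DMSO wells with enzyme for no effect and wells lacking enzyme for full effect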
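System: truncated SCP-1 phosphatase (76-261aa); medium: Tris acetate buffer pH 5.5 with MgCl2 and Tween-20; incubation: 45 min room-temperature reaction, 5 min colour, 30 min stabiliser; compound: single 20 µM dose, 1% DMSO; reagent: Phosphorylated 17-residue peptide substrate; read-out: % inhibition at 20 µM; technique: colorimetric free-phosphate detection, absorbance 630 nm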
Scp-1 conf = Scp-1 phosphatase inhibitors, retest, confirmation, biochemical, colorimetric, single concentration. recombinant SCP-1 catalytic domain, phosphate release, malachite green absorbance. AID 540281, 2011. inhibition, % at 20 µM. shares compounds with Scp-1 inhibitor. 2,500 tested, 61% active;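 further: plate controls were DMSO with enzyme for no effect and buffer wells lacking enzyme for full effect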
Scp-1 MG ctr = colorimetric readout interference by compounds, confirmation, artefact control for Scp-1 inhibitor project, biochemical, single concentration; 2,500 tested, under 10 active; shares compounds with Scp-1 inhibitor; apparent inhibition (interference), % at 20 µM; Colorimetric interference counterscreen, malachite green absorbance 630 nm;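 further: compounds added after enzyme reaction finished so only phosphate colour detection is probed; plate controls were DMSO wells with completed Scp-1 reaction for no effect and substrate wells lacking enzyme for full effect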
Scp1 DSF = Scp-1 binding by thermal shift, confirmation, orthogonal assay for Scp-1 inhibitor project, biophysical, differential scanning fluorimetry. shares compounds with Scp-1 inhibitor. Recombinant SCP1, Sypro Orange thermal shift Tm. thermal shift relative to vanadate control, % at 40 µM. 1,500 tested, 25% active. AID 540329, 2011;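 active means substances whose mean melting-temperature shift, as a percentage of the reference inhibitor's shift, reaches about 5.3%, limit read from the data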;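 further: 0% = Tm of DMSO wells and 100% = Tm with sodium orthovanadate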
* marks the source's active call; other numbers are inactive results; ! = not active in a repeat.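 How the source made its calls, unless noted: active means inhibition of at least 30% at 20 µM; inactive means the rest.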

How did COc1ccc(Cn2c(-c3ccco3)nc3oc4ccccc4c(=O)c3c2=O)cc1 do in these assays?
DNMT1 inh: 2; LMPTP block: 4; STEP block: -2; SUMO1 PPI mod: -5; Scp-1 inhibitor: 33

Results for O=C(Nc1ccc(N2CCOCC2)cc1)c1ccc(Cl)c(S(=O)(=O)N2CCCCC2)c1 ?
DNMT1 inh: -5; LMPTP block: 0; STEP block: 2; SUMO1 PPI mod: 1; Scp-1 inhibitor: 2

What do the screens show for `CCc1c(C)nc2cc(-c3cccc(Br)c3)[nH]n2c1=O`?
DNMT1 inh: 2; LMPTP block: 1; STEP block: 22; SUMO1 PPI mod: 12; Scp-1 inhibitor: 93*; Scp-1 conf: 62*; Scp-1 MG ctr: -12; Scp1 DSF: -4

Results for COc1ccc(NC(=O)CS(=O)CC(=O)Nc2cccnc2)cc1 (centres undefined) ?
DNMT1 inh: -1; LMPTP block: 0; STEP block: -1; SUMO1 PPI mod: 0; Scp-1 inhibitor: -3

Results for CNc1ccccc1 ?
DNMT1 inh: -2; LMPTP block: 0; STEP block: 3; SUMO1 PPI mod: -5; Scp-1 inhibitor: -6

Results for COc1cc(OC)cc(C(=O)NC2CCCN(Cc3ccc(Cl)cc3)C2)c1 (centres undefined) ?
DNMT1 inh: -8; LMPTP block: 0; STEP block: 0; SUMO1 PPI mod: -3; Scp-1 inhibitor: 3

Results for Cc1ccc2nc(NC(=O)C3CCN(S(=O)(=O)c4cccc5nsnc45)CC3)sc2c1 ?
DNMT1 inh: 5; LMPTP block: 2; STEP block: 0; SUMO1 PPI mod: -12; Scp-1 inhibitor: -3

What do the screens show for `Cc1noc(C)c1S(=O)(=O)N(C)C[C@H]1Oc2ccc(NS(=O)(=O)c3cn(C)cn3)cc2C(=O)N([C@H](C)CO)C[C@@H]1C`?
DNMT1 inh: 0; LMPTP block: 0; STEP block: -3; SUMO1 PPI mod: 2; Scp-1 inhibitor: 53*; Scp-1 conf: 9; Scp-1 MG ctr: -11

Results for O=C(COC(=O)c1ccc(S(=O)(=O)NCc2ccco2)cc1)NCc1ccc(F)cc1 ?
DNMT1 inh: 1; LMPTP block: 1; STEP block: -3; SUMO1 PPI mod: 2; Scp-1 inhibitor: 4

Results for CCOC(=O)C1=C(C)N(c2ccc(C)c(C)c2)C(=O)/C1=C\c1ccco1 ?
DNMT1 inh: 4; LMPTP block: 3; STEP block: 2; SUMO1 PPI mod: -4; Scp-1 inhibitor: -15

Results for CC(c1ccccc1)C1OCC(C[N+]2(C)CCCCC2)O1 (centres undefined) ?
DNMT1 inh: -2; LMPTP block: 1; STEP block: -4; SUMO1 PPI mod: 2; Scp-1 inhibitor: 93*; Scp-1 conf: 83*; Scp-1 MG ctr: -13; Scp1 DSF: -5

Results for O=C(O)C1CCC(NSc2ccccc2[N+](=O)[O-])CC1 (centres undefined) ?
DNMT1 inh: -3; LMPTP block: 0; STEP block: 4; SUMO1 PPI mod: -11; Scp-1 inhibitor: -4

What do the screens show for `COc1ccc(CN(C(=O)CN2C(=O)c3ccccc3S2(=O)=O)C(C(=O)NCC2CCCO2)c2ccco2)cc1` (centres undefined)?
DNMT1 inh: 1; LMPTP block: -2; STEP block: 1; SUMO1 PPI mod: -1; Scp-1 inhibitor: -5

Results for COC(=O)[C@H](C)NC(=O)c1cc2c(cn1)[nH]c1ccccc12 ?
DNMT1 inh: 1; LMPTP block: 3; STEP block: 8; SUMO1 PPI mod: 1; Scp-1 inhibitor: -2

How did Cn1nnc(-c2ccc(OCc3ccccc3F)cc2)n1 do in these assays?
DNMT1 inh: 3; LMPTP block: 0; STEP block: 4; SUMO1 PPI mod: -3; Scp-1 inhibitor: 65*; Scp-1 conf: -10; Scp-1 MG ctr: -10

How did O=C(NCCCN1CCCC1)c1[nH]c(C(F)(F)F)nc1-c1ccccc1 do in these assays?
DNMT1 inh: -1; LMPTP block: -3; STEP block: 2; SUMO1 PPI mod: 4

Results for S=c1[nH]nc(-c2ccccc2Cl)n1/N=C/C=C/c1ccco1 ?
DNMT1 inh: 24; LMPTP block: 3; STEP block: 0; SUMO1 PPI mod: 3; Scp-1 inhibitor: 15

Results for COc1ccccc1NC(=O)c1cc(=O)[nH]c2ccccc12 ?
DNMT1 inh: -16; LMPTP block: -1; STEP block: 4; SUMO1 PPI mod: 1; Scp-1 inhibitor: -10

What do the screens show for `Cc1ccc(S(=O)(=O)Nc2ccc(S(=O)(=O)Nc3cc(C)nc(C)n3)cc2)cc1`?
DNMT1 inh: 1; LMPTP block: -1; STEP block: -2; SUMO1 PPI mod: 9; Scp-1 inhibitor: -8

How did CN(C)CC(C)(C)CNS(=O)(=O)c1cccc2nsnc12 do in these assays?
DNMT1 inh: 6; LMPTP block: -1; STEP block: -6; SUMO1 PPI mod: -18; Scp-1 inhibitor: 0

What do the screens show for `O=C(CN1C(=O)N/C(=C\c2ccccc2OCc2ccc(C(=O)O)cc2)C1=O)Nc1ccccc1F`?
DNMT1 inh: 6; LMPTP block: 29; STEP block: 8; SUMO1 PPI mod: -24; Scp-1 inhibitor: 50*; Scp-1 conf: 78*; Scp-1 MG ctr: -9; Scp1 DSF: -3

What do the screens show for `C[n+]1ccccc1/C=N/O`?
DNMT1 inh: 0; LMPTP block: -3; STEP block: 1; SUMO1 PPI mod: -5; Scp-1 inhibitor: 52*!; Scp-1 conf: 4; Scp-1 MG ctr: -15
